According to ChEMBL document CHEMBL3098105, “7,7'-Diazaindirubin--a small molecule inhibitor of casein kinase 2 in vitro and in cells” (Bioorg Med Chem, 2014):
Activity calls are given as the source filed them. The calls are words filed in the database; no cut-off is given here.

Key:
[1] = biological target: Serine/threonine-protein kinase BRSK2 (Homo sapiens) (UniProt Q8IWQ3); experiment: Inhibition of human BrSK2 assessed as residual activity at 1 uM relative to control
[2] = biological target: Serine/threonine-protein kinase Nek2 (Homo sapiens) (UniProt P51955); experiment: Inhibition of human NEK2 assessed as residual activity at 1 uM relative to control
[3] = system: HCT-116; experiment: Antiproliferative activity against human HCT116 cells after 3 days by sulforhodamine B assay; type: functional; conditions: HCT-116, 72 h
Method in brief: (§1)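 Tested in the NCI 60 cell line panel. GI50 is the concentration giving 50% inhibition of cell growth, and values are the mean of two series of tests.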

[4] = biological target: Mitogen-activated protein kinase 10 (Homo sapiens) (UniProt P53779); experiment: Inhibition of human JNK3 assessed as residual activity at 1 uM relative to control
[5] = biological target: Serine/threonine-protein kinase 3 (Homo sapiens) (UniProt Q13188); experiment: Inhibition of human MST2 assessed as residual activity at 1 uM relative to control
[6] = biological target: Tyrosine-protein kinase Fer (Homo sapiens) (UniProt P16591); experiment: Inhibition of human Fer assessed as residual activity at 1 uM relative to control
[7] = biological target: Phosphorylase b kinase gamma catalytic chain, liver/testis isoform (Homo sapiens) (UniProt P15735); experiment: Inhibition of human PhKgamma2 assessed as residual activity at 1 uM relative to control
[8] = system: Ribosomal protein S6 kinase alpha-6 (Homo sapiens); experiment: Inhibition of human Rsk4 assessed as residual activity at 1 uM relative to control
[9] = system: M14; experiment: Antiproliferative activity against human M14 cells after 3 days by sulforhodamine B assay; type: functional; conditions: M14, 72 h; method in brief: as §1
[10] = biological target: Tyrosine-protein kinase receptor TYRO3 (Homo sapiens) (UniProt Q06418); experiment: Inhibition of human Rse assessed as residual activity at 1 uM relative to control
[11] = biological target: Mitogen-activated protein kinase 14 (Homo sapiens) (UniProt Q16539); experiment: Inhibition of human SAPK2alpha assessed as residual activity at 1 uM relative to control
[12] = biological target: Calcium/calmodulin-dependent protein kinase type 1 (Homo sapiens) (UniProt Q14012); experiment: Inhibition of human CaMK1 assessed as residual activity at 1 uM relative to control
[13] = system: COLO 205; experiment: Antiproliferative activity against human COLO205 cells after 3 days by sulforhodamine B assay; type: functional; conditions: COLO 205, 72 h; method in brief: as §1
[14] = system: MCF7; experiment: Cell cycle arrest in human MCF7 cells assessed as accumulation at G2/M phase at 0.5 uM after 24 hrs using propidium iodide staining by FACS analysis (reference value: 22.13%); type: functional
[15] = biological target: T1, Muscle, skeletal receptor tyrosine-protein kinase (Homo sapiens) (UniProt O15146); experiment: Inhibition of human MuSK assessed as residual activity at 1 uM relative to control
T1 sequence (whole entry): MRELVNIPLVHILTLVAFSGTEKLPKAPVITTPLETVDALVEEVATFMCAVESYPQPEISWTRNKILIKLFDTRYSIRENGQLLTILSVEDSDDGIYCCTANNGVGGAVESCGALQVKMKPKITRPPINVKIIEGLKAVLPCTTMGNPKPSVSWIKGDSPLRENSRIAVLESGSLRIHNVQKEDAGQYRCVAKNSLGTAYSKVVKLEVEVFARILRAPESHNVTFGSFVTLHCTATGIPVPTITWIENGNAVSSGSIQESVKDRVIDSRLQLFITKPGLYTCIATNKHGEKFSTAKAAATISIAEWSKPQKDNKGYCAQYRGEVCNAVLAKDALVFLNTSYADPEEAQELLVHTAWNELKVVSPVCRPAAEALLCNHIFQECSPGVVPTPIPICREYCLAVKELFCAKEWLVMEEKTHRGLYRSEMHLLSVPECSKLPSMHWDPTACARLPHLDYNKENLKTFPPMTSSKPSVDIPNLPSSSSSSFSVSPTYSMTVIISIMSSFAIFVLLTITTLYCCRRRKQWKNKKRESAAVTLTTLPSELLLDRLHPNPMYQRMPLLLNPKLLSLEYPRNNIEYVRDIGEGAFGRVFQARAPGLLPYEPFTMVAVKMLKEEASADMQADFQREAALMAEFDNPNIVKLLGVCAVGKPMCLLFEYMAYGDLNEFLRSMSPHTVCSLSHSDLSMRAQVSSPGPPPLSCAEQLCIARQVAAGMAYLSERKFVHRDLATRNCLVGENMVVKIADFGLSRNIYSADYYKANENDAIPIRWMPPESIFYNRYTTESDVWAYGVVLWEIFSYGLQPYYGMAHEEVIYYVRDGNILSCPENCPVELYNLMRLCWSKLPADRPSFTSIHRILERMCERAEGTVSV

[16] = system: SK-OV-3; experiment: Antiproliferative activity against human SKOV3 cells after 3 days by sulforhodamine B assay; type: functional; conditions: SK-OV-3, 72 h; method in brief: as §1
[17] = biological target: Ephrin type-A receptor 5 (Homo sapiens) (UniProt P54756); experiment: Inhibition of human EphA5 assessed as residual activity at 1 uM relative to control
[18] = biological target: Casein kinase I isoform gamma-3 (Homo sapiens) (UniProt Q9Y6M4); experiment: Inhibition of human CK1gamma3 assessed as residual activity at 1 uM relative to control
[19] = system: NCI-H322M; experiment: Antiproliferative activity against human NCI-H322M cells after 3 days by sulforhodamine B assay; type: functional; conditions: 72 h; method in brief: as §1
[20] = biological target: Focal adhesion kinase 1 (Homo sapiens) (UniProt Q05397); experiment: Inhibition of FAK fl (unknown origin) assessed as residual activity at 1 uM relative to control
[21] = biological target: Casein kinase I isoform gamma-2 (Homo sapiens) (UniProt P78368); experiment: Inhibition of human CK1gamma2 assessed as residual activity at 1 uM relative to control
[22] = biological target: Misshapen-like kinase 1 (Homo sapiens) (UniProt Q8N4C8); experiment: Inhibition of human MINK assessed as residual activity at 1 uM relative to control
[23] = biological target: Tyrosine-protein kinase ABL1 (Homo sapiens) (UniProt P00519); experiment: Inhibition of human Abl assessed as residual activity at 1 uM relative to control
[24] = biological target: Epidermal growth factor receptor (Homo sapiens) (UniProt P00533); experiment: Inhibition of human EGFR assessed as residual activity at 1 uM relative to control
[25] = biological target: Casein kinase II (Homo sapiens) (UniProt P67870+P68400+P19784); experiment: Inhibition of CK2 in human PANC1 cells assessed as reduction of Akt phosphorylation at S473 at 0.25 to 8 uM after 2 hrs by Western blot analysis; type: cell-based; conditions: PANC-1
Method in brief: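 Panc1 cells were cultured in DMEM with 10% heat-inactivated FBS and penicillin/streptomycin at 37 °C and 5% CO2. Cells were treated with a range of concentrations for 2 h, with Ly294002 as positive control. Urea-buffer lysates (20–40 µg protein) were separated on 10% SDS–PAGE and probed for pAkt (S473) and β-actin. Detection was by ECL.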

[26] = biological target: Mast/stem cell growth factor receptor Kit (Homo sapiens) (UniProt P10721); experiment: Inhibition of KIT (unknown origin) assessed as residual activity at 10 uM relative to control
Sequence of Mast/stem cell growth factor receptor Kit (Homo sapiens) (P10721 whole entry): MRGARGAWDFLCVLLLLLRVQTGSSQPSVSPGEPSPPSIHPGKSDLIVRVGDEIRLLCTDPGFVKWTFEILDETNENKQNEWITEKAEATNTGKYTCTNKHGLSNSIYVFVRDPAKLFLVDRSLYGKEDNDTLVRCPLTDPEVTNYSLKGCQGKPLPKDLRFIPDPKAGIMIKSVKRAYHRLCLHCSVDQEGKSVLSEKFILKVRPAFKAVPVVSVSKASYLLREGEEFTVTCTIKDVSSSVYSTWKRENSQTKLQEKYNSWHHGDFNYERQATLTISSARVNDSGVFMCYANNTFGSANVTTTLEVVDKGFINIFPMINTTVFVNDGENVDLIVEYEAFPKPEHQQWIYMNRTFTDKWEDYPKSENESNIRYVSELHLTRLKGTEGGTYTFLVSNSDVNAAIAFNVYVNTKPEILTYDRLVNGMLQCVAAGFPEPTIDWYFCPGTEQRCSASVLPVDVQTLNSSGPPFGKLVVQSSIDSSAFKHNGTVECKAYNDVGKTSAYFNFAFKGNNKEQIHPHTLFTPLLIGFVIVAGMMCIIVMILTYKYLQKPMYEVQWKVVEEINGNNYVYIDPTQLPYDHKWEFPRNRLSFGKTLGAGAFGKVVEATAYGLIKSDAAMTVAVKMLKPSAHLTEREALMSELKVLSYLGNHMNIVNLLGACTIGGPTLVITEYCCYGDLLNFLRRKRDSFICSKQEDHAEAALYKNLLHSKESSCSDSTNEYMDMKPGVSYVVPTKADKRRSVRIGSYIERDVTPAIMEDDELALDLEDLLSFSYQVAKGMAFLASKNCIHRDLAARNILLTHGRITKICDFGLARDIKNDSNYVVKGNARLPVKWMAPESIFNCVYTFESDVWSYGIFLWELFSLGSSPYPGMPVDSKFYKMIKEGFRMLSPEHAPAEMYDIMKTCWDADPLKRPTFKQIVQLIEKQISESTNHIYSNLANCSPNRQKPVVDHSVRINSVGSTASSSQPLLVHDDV

Sequence of Tyrosine-protein kinase ABL1 (Homo sapiens) (P00519 whole entry): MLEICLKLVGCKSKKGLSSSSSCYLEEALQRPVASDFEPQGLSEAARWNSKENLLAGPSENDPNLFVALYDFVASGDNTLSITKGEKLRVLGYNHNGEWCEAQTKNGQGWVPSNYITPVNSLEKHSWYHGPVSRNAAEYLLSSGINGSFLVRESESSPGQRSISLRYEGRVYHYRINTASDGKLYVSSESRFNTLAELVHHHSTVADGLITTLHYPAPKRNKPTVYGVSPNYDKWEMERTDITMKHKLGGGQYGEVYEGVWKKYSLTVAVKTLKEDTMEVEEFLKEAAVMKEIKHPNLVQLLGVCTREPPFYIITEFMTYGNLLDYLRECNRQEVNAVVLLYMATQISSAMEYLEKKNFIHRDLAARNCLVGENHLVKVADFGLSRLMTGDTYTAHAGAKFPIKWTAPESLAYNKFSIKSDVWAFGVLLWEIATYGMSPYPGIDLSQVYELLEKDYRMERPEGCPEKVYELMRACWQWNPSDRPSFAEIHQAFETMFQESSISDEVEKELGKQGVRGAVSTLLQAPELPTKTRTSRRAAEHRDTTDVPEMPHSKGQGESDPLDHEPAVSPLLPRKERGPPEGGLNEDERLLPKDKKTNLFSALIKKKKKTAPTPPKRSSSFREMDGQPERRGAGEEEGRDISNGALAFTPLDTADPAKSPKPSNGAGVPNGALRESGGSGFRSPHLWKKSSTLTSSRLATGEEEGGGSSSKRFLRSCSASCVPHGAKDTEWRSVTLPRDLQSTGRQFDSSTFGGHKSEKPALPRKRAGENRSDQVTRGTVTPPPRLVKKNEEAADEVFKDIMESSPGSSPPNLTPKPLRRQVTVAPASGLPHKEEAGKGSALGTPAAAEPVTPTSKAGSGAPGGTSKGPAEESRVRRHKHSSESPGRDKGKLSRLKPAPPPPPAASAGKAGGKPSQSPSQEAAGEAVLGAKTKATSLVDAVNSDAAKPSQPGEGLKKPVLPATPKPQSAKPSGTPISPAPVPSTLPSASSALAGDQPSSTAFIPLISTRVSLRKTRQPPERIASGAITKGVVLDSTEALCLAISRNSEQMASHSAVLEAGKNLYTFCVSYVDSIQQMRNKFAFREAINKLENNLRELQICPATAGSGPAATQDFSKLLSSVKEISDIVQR
Sequence of Phosphorylase b kinase gamma catalytic chain, liver/testis isoform (Homo sapiens) (P15735 whole entry, canonical isoform): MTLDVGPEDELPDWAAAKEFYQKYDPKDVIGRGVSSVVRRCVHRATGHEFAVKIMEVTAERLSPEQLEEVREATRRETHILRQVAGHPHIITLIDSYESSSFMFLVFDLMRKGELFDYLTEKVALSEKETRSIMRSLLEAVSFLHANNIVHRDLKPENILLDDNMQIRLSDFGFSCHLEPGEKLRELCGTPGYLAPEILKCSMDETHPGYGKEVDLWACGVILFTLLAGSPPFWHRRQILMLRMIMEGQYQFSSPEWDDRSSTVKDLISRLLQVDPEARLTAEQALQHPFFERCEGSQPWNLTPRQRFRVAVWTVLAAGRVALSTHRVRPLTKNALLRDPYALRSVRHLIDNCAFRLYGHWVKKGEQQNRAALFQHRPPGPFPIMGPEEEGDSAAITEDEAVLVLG
Sequence of Calcium/calmodulin-dependent protein kinase type 1 (Homo sapiens) (Q14012 whole entry, looked up): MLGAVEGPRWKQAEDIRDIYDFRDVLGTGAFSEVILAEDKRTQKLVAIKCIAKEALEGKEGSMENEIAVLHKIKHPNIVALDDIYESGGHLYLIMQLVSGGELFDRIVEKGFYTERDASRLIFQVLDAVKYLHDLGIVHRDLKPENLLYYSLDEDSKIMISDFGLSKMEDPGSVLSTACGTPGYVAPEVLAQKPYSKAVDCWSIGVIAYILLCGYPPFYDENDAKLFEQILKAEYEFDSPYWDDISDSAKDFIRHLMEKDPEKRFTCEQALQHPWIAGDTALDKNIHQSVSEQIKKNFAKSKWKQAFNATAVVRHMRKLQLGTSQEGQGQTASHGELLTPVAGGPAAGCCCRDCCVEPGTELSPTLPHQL
Sequence of Serine/threonine-protein kinase 3 (Homo sapiens) (Q13188 whole entry): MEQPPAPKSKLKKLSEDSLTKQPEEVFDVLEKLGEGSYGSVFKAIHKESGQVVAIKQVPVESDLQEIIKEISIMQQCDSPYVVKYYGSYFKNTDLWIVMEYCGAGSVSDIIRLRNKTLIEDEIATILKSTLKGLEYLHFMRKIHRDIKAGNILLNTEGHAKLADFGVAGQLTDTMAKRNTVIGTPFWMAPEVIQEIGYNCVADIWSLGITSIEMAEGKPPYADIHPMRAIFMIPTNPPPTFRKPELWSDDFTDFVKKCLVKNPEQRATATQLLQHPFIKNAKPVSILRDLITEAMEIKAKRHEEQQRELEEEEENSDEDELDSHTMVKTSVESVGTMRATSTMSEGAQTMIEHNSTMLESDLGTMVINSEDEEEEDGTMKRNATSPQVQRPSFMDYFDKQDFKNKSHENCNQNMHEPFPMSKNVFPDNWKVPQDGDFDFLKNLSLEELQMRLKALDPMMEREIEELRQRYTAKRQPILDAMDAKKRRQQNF
Sequence of Mitogen-activated protein kinase 14 (Homo sapiens) (Q16539 whole entry): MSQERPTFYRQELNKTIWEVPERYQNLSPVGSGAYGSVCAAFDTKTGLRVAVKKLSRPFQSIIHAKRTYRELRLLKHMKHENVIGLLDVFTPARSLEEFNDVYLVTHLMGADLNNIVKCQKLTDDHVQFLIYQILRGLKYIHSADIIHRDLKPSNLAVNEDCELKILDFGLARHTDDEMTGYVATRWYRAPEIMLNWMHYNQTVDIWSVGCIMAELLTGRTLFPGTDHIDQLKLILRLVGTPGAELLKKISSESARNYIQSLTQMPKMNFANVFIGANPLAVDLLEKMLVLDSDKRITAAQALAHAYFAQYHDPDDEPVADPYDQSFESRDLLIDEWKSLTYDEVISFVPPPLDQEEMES
Sequence of Epidermal growth factor receptor (Homo sapiens) (P00533 whole entry): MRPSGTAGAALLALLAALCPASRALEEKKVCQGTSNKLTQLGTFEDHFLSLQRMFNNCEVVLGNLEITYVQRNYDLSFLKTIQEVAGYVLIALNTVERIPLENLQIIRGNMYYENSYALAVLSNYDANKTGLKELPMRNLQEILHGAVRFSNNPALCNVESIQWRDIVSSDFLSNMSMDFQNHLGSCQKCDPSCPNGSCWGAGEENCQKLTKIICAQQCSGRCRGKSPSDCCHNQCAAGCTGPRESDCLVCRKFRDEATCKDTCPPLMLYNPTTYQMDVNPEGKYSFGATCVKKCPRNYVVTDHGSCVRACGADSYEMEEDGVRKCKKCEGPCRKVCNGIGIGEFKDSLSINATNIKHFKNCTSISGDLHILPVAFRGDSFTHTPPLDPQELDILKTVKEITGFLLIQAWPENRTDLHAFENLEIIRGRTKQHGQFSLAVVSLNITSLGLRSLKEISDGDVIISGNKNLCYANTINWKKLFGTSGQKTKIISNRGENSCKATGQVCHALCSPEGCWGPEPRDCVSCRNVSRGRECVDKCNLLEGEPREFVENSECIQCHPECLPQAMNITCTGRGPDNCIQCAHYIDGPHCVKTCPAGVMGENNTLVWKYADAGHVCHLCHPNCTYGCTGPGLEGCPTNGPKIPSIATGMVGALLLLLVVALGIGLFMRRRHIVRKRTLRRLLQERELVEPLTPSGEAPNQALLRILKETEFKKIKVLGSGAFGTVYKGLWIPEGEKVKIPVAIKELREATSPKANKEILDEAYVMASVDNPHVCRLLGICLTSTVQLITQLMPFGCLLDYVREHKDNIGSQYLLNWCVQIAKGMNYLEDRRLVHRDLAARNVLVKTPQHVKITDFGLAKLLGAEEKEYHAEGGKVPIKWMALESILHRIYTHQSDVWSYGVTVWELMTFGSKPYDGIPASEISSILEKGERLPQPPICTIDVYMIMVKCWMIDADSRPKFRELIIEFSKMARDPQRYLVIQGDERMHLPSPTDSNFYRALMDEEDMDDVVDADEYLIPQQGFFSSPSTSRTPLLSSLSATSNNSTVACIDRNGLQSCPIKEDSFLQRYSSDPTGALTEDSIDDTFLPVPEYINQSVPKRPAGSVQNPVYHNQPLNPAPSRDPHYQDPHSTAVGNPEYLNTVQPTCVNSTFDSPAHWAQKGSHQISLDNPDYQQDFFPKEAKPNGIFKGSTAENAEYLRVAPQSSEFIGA

SMILES: O=C1Nc2ncccc2/C1=C1/Nc2ncccc2C1=O
- Activity [1]: 108%
- Activity [2]: 101%
- GI50 [3]: 1010 nM
- Activity [4]: 120%
- Activity [5]: 105%
- Activity [6]: 102%
- Activity [7]: 104%
- Activity [8]: 122%
- GI50 [9]: 391 nM
- Activity [10]: 93%
- Activity [11]: 111%
- Activity [12]: 120%
- GI50 [13]: 372 nM
- Activity [14]: 21.21%
- Activity [15]: 134%
- GI50 [16]: 3950 nM
- Activity [17]: 125%
- Activity [18]: 37%
- GI50 [19]: 282 nM
- Activity [20]: 94%
- Activity [21]: 114%
- Activity [22]: 62%
- Activity [23]: 122%
- Activity [24]: 120%
- inhibition [25]: Active
- Activity [26]: 73%
